Assays:
Format in all cases: in vivo, human
[1] = test system: subjects with type 1 diabetes mellitus; assay: Euglycaemic glucose clamp; conditions: single s.c. 0.2 U/kg
Method in brief: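 Single 0.2 U/kg s.c. dose into the lower abdominal wall in randomised two-visit crossover (3–12 day washout), elderly (≥65 y) and younger (18–35 y) T1DM subjects, morning after overnight fast. Euglycaemic clamp, BG target 5.5 mmol/L, up to 12 h. GIR logged every minute. Partial and total AUCGIR taken from raw profiles. Least square means; age-group ratios with 95% CI.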

[2] = Free serum insulin aspart pharmacokinetics after single subcutaneous dosing; conditions: single s.c. 0.2 U/kg
Method in brief: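 Same crossover dosing (0.2 U/kg s.c., fasted). Blood sampled before dosing, every 2 min to 20 min, every 5 min to 80 min, every 10 min to 2 h, every 15 min to 3 h, then 3.5–12 h. Free (PEG-precipitated) serum insulin aspart measured by validated specific ELISA, LLOQ 10 pmol/L. Pre-LLOQ concentrations imputed by compartmental modelling for initial AUC portion.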

[3] = test system: subjects with type 1 diabetes mellitus; assay: Safety assessments
Method in brief: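 Monitored from dosing to follow-up 7–21 days after second dose: adverse events, injection-site local tolerability, hypoglycaemic episodes, laboratory safety, physical exam, vital signs, ECG. Hypoglycaemia confirmed if severe (ADA, third-party assistance) or plasma glucose <3.1 mmol/L. Summarised descriptively for subjects receiving at least one dose.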

[4] = elderly (≥65 years) T1DM, least square mean, n = 30
[5] = elderly and younger adults with T1DM, single s.c. 0.2 U/kg

Substance: insulin aspart
- GIRmax, ratio of elderly/younger adults [95% CI] ([1]; age group ratio, T1DM): 0.78 [0.60–1.01]
- AUCGIR,0-t, ratio of elderly/younger adults [95% CI] ([1]; age group ratio, T1DM, primary endpoint for faster aspart): 0.85 [0.67–1.07]
- AUCGIR,0-t (total glucose-lowering effect) ([1]; elderly T1DM, clamp up to 12 h, least square mean, n = 22): 1012.5 mg/kg
- AUCIAsp,0-t, ratio of elderly/younger adults [95% CI] ([2]; age group ratio, T1DM): 1.32 [1.09–1.59]
- C max, ratio of elderly/younger adults [95% CI] ([2]; age group ratio, T1DM): 1.20 [0.96–1.50]
- t Early 50% Cmax [2, 4]: 28.0 min
- t max [2, 4]: 1.07 h
- C max (maximum insulin aspart concentration) ([2]; elderly T1DM, least square mean, n = 30): 0.3676 nM
- Injection-site reactions ([3]; during the trial): no injection-site reactions
- Adverse events of moderate intensity [3, 5]: eight
- Serious adverse events [3, 5]: no serious adverse events
- Tolerability [3, 5]: well-tolerated
- Confirmed hypoglycaemic episodes ([3]; severe (ADA) or plasma glucose <3.1 mmol/L, during the trial): No confirmed hypoglycaemic episodes

Reference: publication PMC5222895 (Drugs & Aging, 2016)
